Consider 15 compounds from ChEMBL document CHEMBL1121719, “1-Oxacephalosporins: enhancement of beta-lactam reactivity and antibacterial activity” (1981).

Values after ≈ are worked out from the molar mass of the structure shown.

By MIC is commonly meant the smallest concentration in the dilution series that meets the test's criterion for growth inhibition. Low values mean greater potency, high ones weaker potency.

Assay [1] deals with Escherichia coli. In words: Inhibitory concentration of compound was tested against gram negative Escherichia coli NIH JC-2. The assay is classed as functional. The method, boiled down: (§1)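 MIC by agar dilution on sensitivity test agar with serial twofold antibiotic dilutions. The inoculum was an overnight tryptose broth culture diluted to about 10⁶ cells/mL. Plates were incubated at 37 °C for 18-20 h. MIC was the lowest concentration inhibiting visible growth.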

Assay [2] has as its system Escherichia coli. Put plainly: Inhibitory concentration of compound was tested against gram negative Escherichia coli 73. The format is functional. The method, boiled down:
as §1

In assay [3] the test system is Escherichia coli. In words: Inhibitory concentration of compound was tested against gram negative Escherichia coli H organism. The assay is classed as functional. The method in brief:
as §1

Assay [4] relates to Klebsiella pneumoniae. Put plainly: (§2) Inhibitory concentration of compound was tested against gram negative Klebsiella sp 363. The assay is classed as functional. The method, boiled down:
as §1

The target in assay [5] is Beta-lactamase (Escherichia coli K-12) (UniProt P00811). In words: Hydrolysis rate by the beta-lactamase from Escherichia coli 6 relative to cephaloridine. The method, boiled down: (§3)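 Cells were grown statically in nutrient phosphate broth for 16 h at 37 °C and disrupted ultrasonically. β-lactamase was partially purified on CM-Sephadex C-50. Substrate (100 μM final) was hydrolysed in 0.1 M potassium phosphate pH 7.0 at 30 °C, with the enzyme diluted in buffer containing 0.001% gelatin. Rate came from the slope of UV optical density decrease and was expressed relative to cephaloridine = 100.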

For assay [6], the target named is Beta-lactamase TEM (Escherichia coli) (UniProt P62593). Put plainly: Hydrolysis rate by the beta-lactamase from Escherichia coli W3110 RTEM relative to cephaloridine. The method, boiled down:
(§4)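 Constitutive producers were grown statically in nutrient phosphate broth at 37 °C for 16 h, then sonicated. Enzyme was partially purified on DEAE-Sephadex A-25 (phosphate gradient, 0.01 M pH 8.0 to 0.5 M pH 6.2). Assay conditions: 0.1 M potassium phosphate pH 7.0, 30 °C, 0.001% gelatin in enzyme diluent, 100 μM final substrate. Hydrolysis rate was taken from the slope of UV absorbance decrease, with cephaloridine set to 100.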

The subject of assay [7] is Klebsiella pneumoniae. Put plainly: Inhibitory concentration of compound was tested against gram negative Klebsiella pneumoniae. The assay is classed as functional. The method in brief: as §1
The next assay has as its system Proteus mirabilis. Put plainly: Inhibitory concentration of compound was tested against gram negative Proteus mirabilis PR-4. The assay is classed as functional. The method, boiled down: as §1
Assay [8] deals with Beta-lactamase (Proteus vulgaris). In words: Hydrolysis rate by the beta-lactamase from Proteus vulgaris 31 relative to cephaloridine.
The target in assay [9] is T1, Beta-lactamase (Klebsiella oxytoca) (UniProt Q8RT60).
T1 sequence (whole entry): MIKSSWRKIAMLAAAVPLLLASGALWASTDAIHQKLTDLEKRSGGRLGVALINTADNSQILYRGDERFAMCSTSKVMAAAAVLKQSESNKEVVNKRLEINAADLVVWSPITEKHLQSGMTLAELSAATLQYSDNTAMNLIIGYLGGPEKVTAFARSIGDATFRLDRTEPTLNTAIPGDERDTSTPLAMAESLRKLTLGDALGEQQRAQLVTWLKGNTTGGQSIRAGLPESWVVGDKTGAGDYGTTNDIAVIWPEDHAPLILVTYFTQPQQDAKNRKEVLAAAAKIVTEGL
Put plainly: Hydrolysis rate by beta-lactamase of Klebsiella sp. 363 relative to cephaloridine (100). The method, boiled down:
as §4

Assay [10] deals with Beta-lactamase (Enterobacter cloacae) (UniProt P05364). Put plainly: Hydrolysis rate by the beta-lactamase from Enterobacter cloacae 214 relative to cephaloridine (100); c= Hydrolysis was not detected. The method, boiled down: as §3
Assay [11] deals with Beta-lactamase (Escherichia coli K-12) (UniProt P00811). Put plainly: Hydrolysis rate by the beta-lactamase from Escherichia coli 6 relative to cephaloridine (100); c= Hydrolysis was not detected. The method, boiled down:
as §3

The next assay deals with Klebsiella. The description is as §2. The assay is classed as functional. The method in brief:
as §1

Beta-lactamase (Escherichia coli K-12), sequence (P00811 whole entry): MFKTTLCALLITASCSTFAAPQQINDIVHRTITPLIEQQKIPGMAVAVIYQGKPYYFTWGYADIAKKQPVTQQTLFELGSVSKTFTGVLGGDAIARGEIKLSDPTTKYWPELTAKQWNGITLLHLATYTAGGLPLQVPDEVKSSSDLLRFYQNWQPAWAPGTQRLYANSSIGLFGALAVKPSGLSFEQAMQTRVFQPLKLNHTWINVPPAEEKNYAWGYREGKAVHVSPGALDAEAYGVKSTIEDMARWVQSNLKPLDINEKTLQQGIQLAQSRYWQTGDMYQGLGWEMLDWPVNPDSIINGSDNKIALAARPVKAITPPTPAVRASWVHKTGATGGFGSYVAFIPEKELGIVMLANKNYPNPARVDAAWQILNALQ
Beta-lactamase TEM (Escherichia coli), sequence (P62593 whole entry): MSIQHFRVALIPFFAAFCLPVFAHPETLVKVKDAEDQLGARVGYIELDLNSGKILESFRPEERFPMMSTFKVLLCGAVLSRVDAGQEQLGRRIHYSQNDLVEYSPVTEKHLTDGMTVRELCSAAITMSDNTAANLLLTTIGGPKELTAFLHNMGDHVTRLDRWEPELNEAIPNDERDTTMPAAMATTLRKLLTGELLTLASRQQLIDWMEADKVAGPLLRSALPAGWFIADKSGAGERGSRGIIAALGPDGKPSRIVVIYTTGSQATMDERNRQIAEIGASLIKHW
Beta-lactamase (Enterobacter cloacae), sequence (P05364 21-381 limits assumed): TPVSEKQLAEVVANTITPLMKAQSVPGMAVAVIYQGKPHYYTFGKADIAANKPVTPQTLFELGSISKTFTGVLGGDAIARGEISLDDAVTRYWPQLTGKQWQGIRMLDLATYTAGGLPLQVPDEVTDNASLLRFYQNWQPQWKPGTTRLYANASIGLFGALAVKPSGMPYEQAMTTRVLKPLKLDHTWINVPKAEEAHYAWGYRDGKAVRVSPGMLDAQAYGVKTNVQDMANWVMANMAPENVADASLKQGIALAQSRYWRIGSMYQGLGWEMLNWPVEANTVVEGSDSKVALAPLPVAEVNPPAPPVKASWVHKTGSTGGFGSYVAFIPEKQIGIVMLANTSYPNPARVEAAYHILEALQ

Consider `CCN1CCN(C(=O)NC(C(=O)NC2C(=O)N3C(C(=O)O)=C(CSc4nnnn4C)COC23)c2ccc(OC(N)=O)cc2)C(=O)C1=O` (stereo unspecified), for which the minimum inhibitory concentration (MIC) was ≤ 0.013 µg/mL in the assay on Escherichia coli [1]; 12.5 µg/mL (≈ 18.6 µM) against Escherichia coli [2]; ≤ 0.013 µg/mL in the assay on Escherichia coli [3]; 12.5 µg/mL (≈ 18.6 µM) against Klebsiella pneumoniae [4]; ≤ 0.013 µg/mL against Klebsiella pneumoniae [7]; 0.2 µg/mL (≈ 0.297 µM) against Proteus mirabilis. In addition, the Relative hydrolysis rate was 10 in [5], 110 in assay [6], 34 in assay [8] and 0.69 in [9].

Turning to `Cn1nnnc1SCC1=C(C(=O)O)N2C(=O)C(NC(=O)Cc3csc(N)n3)C2SC1` (stereo unspecified), the MIC is 0.1 µg/mL (≈ 0.213 µM) in the assay with Escherichia coli [1]; 1.56 µg/mL (≈ 3.33 µM) against Escherichia coli [2]; 0.05 µg/mL (≈ 0.107 µM) against Escherichia coli [3]; 6.25 µg/mL (≈ 13.3 µM) in the assay with Klebsiella pneumoniae [4]; 0.1 µg/mL (≈ 0.213 µM) against Klebsiella pneumoniae [7]; 0.1 µg/mL (≈ 0.213 µM) in the assay with Proteus mirabilis. Also, the Relative hydrolysis rate in assay [5] came out at 120; in assay [6] it was 17; in assay [8] it was 250; in assay [9], 4.1.

In the case of `Cn1nnnc1SCC1=C(C(=O)O)N2C(=O)C(NC(=O)Cc3ccc(O)cc3)C2OC1` (stereo unspecified), the MIC in the assay on Escherichia coli [1] was 0.78 µg/mL (≈ 1.75 µM); in the assay on Escherichia coli [2], > 100 µg/mL; against Escherichia coli [3], 0.39 µg/mL (≈ 0.874 µM); in the assay with Klebsiella pneumoniae [4], > 100 µg/mL; in the assay with Klebsiella pneumoniae [7] it was 0.78 µg/mL (≈ 1.75 µM); in the assay on Proteus mirabilis, 0.39 µg/mL (≈ 0.874 µM). Further, the Relative hydrolysis rate in assay [5] was 1200; in [6] it was 560; in [8], 710; in assay [9], 630.

Turning to `CC1=C(C(=O)O)N2C(=O)[C@@H](NC(=O)[C@H](N)c3ccccc3)[C@H]2SC1`, the results for the Relative hydrolysis rate in [5] and in assay [6] were 57 and 0.75, respectively.

`Cn1nnnc1SCC1=C(C(=O)O)N2C(=O)C(NC(=O)Cc3ccc(O)cc3)C2SC1` (stereo unspecified): the MIC was found to be 3.13 µg/mL (≈ 6.77 µM) in the assay with Escherichia coli [1]; 25 µg/mL (≈ 54.1 µM) with Escherichia coli [2]; 0.78 µg/mL (≈ 1.69 µM) in the assay on Escherichia coli [3]; 100 µg/mL (≈ 216 µM) in the assay with Klebsiella pneumoniae [4]; 1.56 µg/mL (≈ 3.37 µM) against Klebsiella pneumoniae [7]; 1.56 µg/mL (≈ 3.37 µM) against Proteus mirabilis. Also, the Relative hydrolysis rate in [5] stood at 360; in assay [6] it was 39; in [8], 410; in assay [9] it was 120.

Take `Cn1nnnc1SCC1=C(C(=O)O)N2C(=O)C(NC(=O)C(O)c3ccccc3)C2SC1` (stereo unspecified): the minimum inhibitory concentration (MIC) is 0.39 µg/mL (≈ 0.843 µM) in the assay with Escherichia coli [1]; 25 µg/mL (≈ 54.1 µM) against Escherichia coli [2]; 0.2 µg/mL (≈ 0.432 µM) in the assay on Escherichia coli [3]; > 100 µg/mL with Klebsiella pneumoniae [4]; 0.39 µg/mL (≈ 0.843 µM) in the assay with Klebsiella pneumoniae [7]; 0.78 µg/mL (≈ 1.69 µM) against Proteus mirabilis. Besides, the Relative hydrolysis rate stood at 14 in assay [5], 55 in assay [6] and 130 in assay [9].

Regarding `CC1=C(C(=O)O)N2C(=O)C(NC(=O)CSC(F)(F)F)C2OC1` (stereo unspecified), the MIC against Escherichia coli [1] was 6.25 µg/mL (≈ 18.4 µM); against Escherichia coli [2] it was 100 µg/mL (≈ 294 µM); against Escherichia coli [3], 3.13 µg/mL (≈ 9.2 µM); against Klebsiella pneumoniae [4] it was > 100 µg/mL; against Klebsiella pneumoniae [7], 6.25 µg/mL (≈ 18.4 µM); in the assay with Proteus mirabilis, 25 µg/mL (≈ 73.5 µM). The Relative hydrolysis rate was 910 in [5], 18 in assay [6], 500 in assay [8] and 100 in assay [9].

Turning to `Cn1nnnc1SCC1=C(C(=O)O)N2C(=O)C(NC(=O)/C(=N\O)c3ccc(NS(C)(=O)=O)cc3)C2OC1` (stereo unspecified), the MIC with Escherichia coli [1] was 0.78 µg/mL (≈ 1.41 µM); against Escherichia coli [2], > 100 µg/mL; in the assay on Escherichia coli [3], 0.78 µg/mL (≈ 1.41 µM); against Klebsiella pneumoniae [4], > 100 µg/mL; in the assay on Klebsiella pneumoniae [7], 0.78 µg/mL (≈ 1.41 µM); against Proteus mirabilis it was 1.56 µg/mL (≈ 2.82 µM). Also, the Relative hydrolysis rate was found to be 5.5 in assay [5], 290 in assay [6], 330 in [8] and 350 in assay [9].

In the case of `Cn1nnnc1SCC1=C(C(=O)O)N2C(=O)C(NC(=O)/C(=N\O)c3ccc(NS(C)(=O)=O)cc3)C2SC1` (stereo unspecified), the MIC was 0.78 µg/mL (≈ 1.37 µM) in the assay on Escherichia coli [1]; 50 µg/mL (≈ 87.9 µM) in the assay with Escherichia coli [2]; 0.78 µg/mL (≈ 1.37 µM) in the assay on Escherichia coli [3]; > 100 µg/mL against Klebsiella pneumoniae [4]; 1.56 µg/mL (≈ 2.74 µM) with Klebsiella pneumoniae [7]; 6.25 µg/mL (≈ 11 µM) with Proteus mirabilis. The Relative hydrolysis rate in assay [5] amounted to 2.2; in [6] it was 34; in [8], 170; in [9], 35.

Take `Cc1nnc(SCC2=C(C(=O)O)N3C(=O)C(NC(=O)Cn4cnnn4)C3OC2)s1` (stereo unspecified): the minimal inhibitory concentration (MIC) in the assay on Escherichia coli [1] was 0.78 µg/mL (≈ 1.78 µM); against Escherichia coli [2], > 100 µg/mL; with Escherichia coli [3] it was 0.78 µg/mL (≈ 1.78 µM); in the assay on Klebsiella pneumoniae [4], > 100 µg/mL; against Klebsiella pneumoniae [7], 1.56 µg/mL (≈ 3.56 µM); against Proteus mirabilis, 1.56 µg/mL (≈ 3.56 µM). Moreover, the Relative hydrolysis rate in assay [5] was found to be 150; in [6], 620; in assay [8] it was 1200; in assay [9], 380.

As to `Cn1nnnc1SCC1=C(C(=O)O)N2C(=O)C(NC(=O)C(C(=O)O)c3ccc(O)cc3)C2OC1` (stereo unspecified), the MIC against Escherichia coli [1] is 0.2 µg/mL (≈ 0.408 µM); in the assay on Escherichia coli [2], 50 µg/mL (≈ 102 µM); with Escherichia coli [3] it was 0.2 µg/mL (≈ 0.408 µM); in the assay on Klebsiella pneumoniae [4], 100 µg/mL (≈ 204 µM); against Klebsiella pneumoniae [7] it was 0.2 µg/mL (≈ 0.408 µM); against Proteus mirabilis it was 0.39 µg/mL (≈ 0.795 µM). The Relative hydrolysis rate entry was “Hydrolysis not detected” in assay [10]; “Hydrolysis not detected” in [11]; 19 in assay [6]; 86 in assay [8]; 80 in [9].

As to `Cn1nnnc1SCC1=C(C(=O)O)N2C(=O)C(NC(=O)Cc3csc(N)n3)C2OC1` (stereo unspecified), the minimal inhibitory concentration (MIC) is 0.2 µg/mL (≈ 0.442 µM) against Escherichia coli [1]; > 100 µg/mL with Escherichia coli [2]; 0.1 µg/mL (≈ 0.221 µM) with Escherichia coli [3]; > 100 µg/mL against Klebsiella pneumoniae [4]; 0.2 µg/mL (≈ 0.442 µM) against Klebsiella pneumoniae [7]; 0.2 µg/mL (≈ 0.442 µM) against Proteus mirabilis. The Relative hydrolysis rate in [5] stood at 360; in assay [6], 350; in [8], 770; in [9], 240.

Take `Cc1nnc(SCC2=C(C(=O)O)N3C(=O)C(NC(=O)Cn4cnnn4)C3SC2)s1` (stereo unspecified): the MIC in the assay on Escherichia coli [1] is 1.56 µg/mL (≈ 3.43 µM); in the assay on Escherichia coli [2], 25 µg/mL (≈ 55 µM); against Escherichia coli [3], 1.56 µg/mL (≈ 3.43 µM); in the assay with Klebsiella, > 100 µg/mL.

In the case of `CCN1CCN(C(=O)NC(C(=O)NC2C(=O)N3C(C(=O)O)=C(CSc4nnnn4C)CSC23)c2ccc(OC(N)=O)cc2)C(=O)C1=O` (stereo unspecified), the MIC is 0.1 µg/mL (≈ 0.145 µM) against Escherichia coli [1]; 12.5 µg/mL (≈ 18.2 µM) in the assay with Escherichia coli [2]; ≤ 0.013 µg/mL against Escherichia coli [3]; > 100 µg/mL against Klebsiella pneumoniae [4]; 0.05 µg/mL (≈ 0.0726 µM) against Klebsiella pneumoniae [7]; 1.56 µg/mL (≈ 2.27 µM) with Proteus mirabilis. Moreover, the Relative hydrolysis rate turned out to be 5.1 in [5], 59 in assay [6], 16 in [8] and 3.1 in assay [9].

For `Cn1nnnc1SCC1=C(C(=O)O)N2C(=O)C(NC(=O)C(O)c3ccccc3)C2OC1` (stereo unspecified), the MIC against Escherichia coli [1] was 0.05 µg/mL (≈ 0.112 µM); against Escherichia coli [2] it was > 100 µg/mL; in the assay with Escherichia coli [3] it was 0.05 µg/mL (≈ 0.112 µM); in the assay on Klebsiella pneumoniae [4], 100 µg/mL (≈ 224 µM); against Klebsiella pneumoniae [7], 0.05 µg/mL (≈ 0.112 µM); in the assay with Proteus mirabilis it was 0.1 µg/mL (≈ 0.224 µM). The Relative hydrolysis rate was found to be 39 in assay [5], 370 in assay [6], 300 in assay [8] and 360 in assay [9].
